Assay results reported in ChEMBL document CHEMBL1155442, “Click chemistry approach to new N-substituted aminocyclitols as potential pharmacological chaperones for Gaucher disease” (J Med Chem, 2010).
The source made the active and inactive calls. The rule behind the calls is not given here.

Legend:
[1] = target: T1, Lysosomal acid glucosylceramidase (Homo sapiens) (UniProt P04062); assay: Binding affinity to recombinant beta-glucocerebrosidase assessed as enzymatic activity at 25 uM after 40 mins by thermal stabilization assay relative to control
T1 sequence (whole entry): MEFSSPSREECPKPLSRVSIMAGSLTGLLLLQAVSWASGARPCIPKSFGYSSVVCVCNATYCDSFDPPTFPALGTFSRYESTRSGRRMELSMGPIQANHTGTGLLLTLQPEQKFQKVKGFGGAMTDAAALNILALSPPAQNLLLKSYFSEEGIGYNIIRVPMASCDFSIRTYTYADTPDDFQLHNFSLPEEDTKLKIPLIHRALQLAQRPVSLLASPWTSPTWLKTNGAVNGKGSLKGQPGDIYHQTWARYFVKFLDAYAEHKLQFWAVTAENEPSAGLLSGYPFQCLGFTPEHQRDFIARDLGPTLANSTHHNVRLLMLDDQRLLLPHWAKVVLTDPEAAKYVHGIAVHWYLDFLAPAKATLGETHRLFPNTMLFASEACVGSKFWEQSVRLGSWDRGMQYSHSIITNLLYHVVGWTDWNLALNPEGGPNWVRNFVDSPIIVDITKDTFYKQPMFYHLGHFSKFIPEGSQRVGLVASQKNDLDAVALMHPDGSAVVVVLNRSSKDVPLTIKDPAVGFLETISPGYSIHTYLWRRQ
Summary of the method: (§1)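 Recombinant GCase (imiglucerase, 2 mg/mL aliquots) held at pH 7.4 and 48 °C with 0 (control) or 10–150 μM compound. At 20, 40 or 60 min, acetate-phosphate buffer (pH 5.0) and 4 mM 4-methylumbelliferyl β-D-glucoside in McIlvaine pH 5.2 added. Incubated 10 min at 37 °C with 0.1% Triton X-100 and 0.2% taurodeoxycholic acid. Stopped with glycine pH 10.6; 4-MU fluorescence read. Activity expressed relative to enzyme at 37 °C.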

[2] = target: T1, Lysosomal acid glucosylceramidase (Homo sapiens); assay: Binding affinity to recombinant beta-glucocerebrosidase assessed as enzymatic activity at 150 uM after 20 mins by thermal stabilization assay relative to control
[3] = tested on: Saccharomyces cerevisiae; assay: Inhibition of yeast alpha-glucosidase at 0.1 mM
[4] = Selectivity index, ratio of CC50 for human fibroblast to Ki for beta-glucocerebrosidase
[5] = target: T1, Lysosomal acid glucosylceramidase (Homo sapiens); assay: Binding affinity to recombinant beta-glucocerebrosidase assessed as enzymatic activity at 100 uM after 60 mins by thermal stabilization assay relative to control
[6] = target: T1, Lysosomal acid glucosylceramidase (Homo sapiens); assay: Binding affinity to recombinant beta-glucocerebrosidase assessed as enzymatic activity at 150 uM after 40 mins by thermal stabilization assay relative to control
[7] = target: T1, Lysosomal acid glucosylceramidase (Homo sapiens); assay: Binding affinity to recombinant beta-glucocerebrosidase assessed as enzymatic activity at 100 uM after 40 mins by thermal stabilization assay relative to control
[8] = target: T1, Lysosomal acid glucosylceramidase (Homo sapiens); conditions: 0.1 to 0.25 uM
[9] = target: T1, Lysosomal acid glucosylceramidase (Homo sapiens); assay: Binding affinity to recombinant beta-glucocerebrosidase assessed as enzymatic activity at 100 uM after 20 mins by thermal stabilization assay relative to control
[10] = target: T2, Lysosomal acid glucosylceramidase (Homo sapiens, UniProt P04062); assay: Competitive inhibition of beta-glucocerebrosidase at pH 5.2 by Lineweaver-Burke plot analysis
T2 sequence (P04062 whole entry): T1 sequence (whole entry)

[11] = target: T1, Lysosomal acid glucosylceramidase (Homo sapiens); assay: Binding affinity to recombinant beta-glucocerebrosidase assessed as enzymatic activity at 10 uM after 60 mins by thermal stabilization assay relative to control; summary of the method: as §1
[12] = Cytotoxicity against human fibroblast at 300 uM after 24 hrs by MTT assay; assay type: cell-based
[13] = target: T1, Lysosomal acid glucosylceramidase (Homo sapiens); assay: Binding affinity to recombinant beta-glucocerebrosidase assessed as enzymatic activity at 25 uM after 20 mins by thermal stabilization assay relative to control; summary of the method: as §1
[14] = tested on: Oryza sativa; assay: Inhibition of rice alpha-glucosidase at 0.1 mM
[15] = target: T1, Lysosomal acid glucosylceramidase (Homo sapiens); assay: Binding affinity to recombinant beta-glucocerebrosidase assessed as enzymatic activity at 10 uM after 20 mins by thermal stabilization assay relative to control; summary of the method: as §1
[16] = target: T2, Lysosomal acid glucosylceramidase; assay: Inhibition of recombinant beta-glucocerebrosidase at pH 7.4 after 10 mins by fluorimetry
[17] = target: T2, Lysosomal acid glucosylceramidase; assay: Inhibition of recombinant beta-glucocerebrosidase at pH 5.2 after 10 mins by fluorimetry
[18] = target: T1, Lysosomal acid glucosylceramidase (Homo sapiens); assay: Binding affinity to recombinant beta-glucocerebrosidase assessed as enzymatic activity at 150 uM after 60 mins by thermal stabilization assay relative to control
[19] = target: T1, Lysosomal acid glucosylceramidase (Homo sapiens); assay: Binding affinity to recombinant beta-glucocerebrosidase assessed as enzymatic activity at 50 uM after 40 mins by thermal stabilization assay relative to control
[20] = target: T1, Lysosomal acid glucosylceramidase (Homo sapiens); assay: Binding affinity to recombinant beta-glucocerebrosidase assessed as enzymatic activity at 50 uM after 60 mins by thermal stabilization assay relative to control
[21] = target: T1, Lysosomal acid glucosylceramidase (Homo sapiens); assay: Binding affinity to recombinant beta-glucocerebrosidase assessed as enzymatic activity at 25 uM after 60 mins by thermal stabilization assay relative to control; summary of the method: as §1
[22] = target: T1, Lysosomal acid glucosylceramidase (Homo sapiens); assay: Binding affinity to recombinant beta-glucocerebrosidase assessed as enzymatic activity at 50 uM after 20 mins by thermal stabilization assay relative to control
[23] = target: T1, Lysosomal acid glucosylceramidase (Homo sapiens); assay: Inhibition of beta-glucocerebrosidase in human fibroblast at 10 uM after 24 hrs by fluorescence assay
Summary of the method: (§2)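 Wild-type human fibroblasts exposed to compound for 24 h (10, 20 or 50 μM, as listed) with 5 mM substrate. Cellular GCase activity then measured.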

[24] = target: T3, Beta-galactosidase (Bos taurus) (UniProt Q58D55); assay: Inhibition of bovine liver beta-galactosidase at 0.1 mM
T3 sequence (whole entry): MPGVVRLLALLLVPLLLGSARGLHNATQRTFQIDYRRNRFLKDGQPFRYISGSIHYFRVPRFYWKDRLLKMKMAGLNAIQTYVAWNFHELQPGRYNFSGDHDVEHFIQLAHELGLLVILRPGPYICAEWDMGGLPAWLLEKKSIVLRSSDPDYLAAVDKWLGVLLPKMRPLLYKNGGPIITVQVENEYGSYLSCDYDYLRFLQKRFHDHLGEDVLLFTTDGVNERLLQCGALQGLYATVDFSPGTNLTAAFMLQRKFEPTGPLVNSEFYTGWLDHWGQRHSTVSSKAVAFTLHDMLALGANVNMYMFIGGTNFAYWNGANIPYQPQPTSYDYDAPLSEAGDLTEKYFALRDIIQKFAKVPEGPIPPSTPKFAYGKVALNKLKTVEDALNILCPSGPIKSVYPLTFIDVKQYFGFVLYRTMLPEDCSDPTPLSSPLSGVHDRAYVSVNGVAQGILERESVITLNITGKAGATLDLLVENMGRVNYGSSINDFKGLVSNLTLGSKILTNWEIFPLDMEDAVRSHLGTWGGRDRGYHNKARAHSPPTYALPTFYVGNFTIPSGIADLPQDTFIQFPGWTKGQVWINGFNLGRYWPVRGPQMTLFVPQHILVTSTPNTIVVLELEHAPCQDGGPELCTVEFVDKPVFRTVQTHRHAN

[25] = target: T2, Lysosomal acid glucosylceramidase; assay: Inhibition of recombinant beta-glucocerebrosidase after 10 mins by fluorimetry
Summary of the method: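 Imiglucerase (0.1 mg/mL stock) in McIlvaine buffer, pH 5.2 or 7.4, with 0.2% sodium taurocholate and 0.1% Triton X-100. Preincubated 30 min at 37 °C with or without inhibitor. Then 4 mM 4-methylumbelliferyl-β-D-glucopyranoside added for 10 min at 37 °C. Stopped with glycine/NaOH pH 10.6; 4-MU read at ex 355/em 460 nm. IC50 from % activity vs log[I], at least five concentrations.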

[26] = target: T1, Lysosomal acid glucosylceramidase (Homo sapiens); assay: Binding affinity to recombinant beta-glucocerebrosidase assessed as enzymatic activity at 10 uM after 40 mins by thermal stabilization assay relative to control; summary of the method: as §1
[27] = target: T1, Lysosomal acid glucosylceramidase (Homo sapiens); assay: Inhibition of beta-glucocerebrosidase in human fibroblast at 50 uM after 24 hrs by fluorescence assay; summary of the method: as §2
[28] = tested on: Oryza sativa; assay: Inhibition of rice alpha-galactosidase at 0.1 mM
[29] = target: T1, Lysosomal acid glucosylceramidase (Homo sapiens); assay: Inhibition of beta-glucocerebrosidase in human fibroblast at 20 uM after 24 hrs by fluorescence assay; summary of the method: as §2
[30] = Dissociation constant, pKa of the compound; assay type: physicochemical
[31] = tested on: Prunus dulcis; assay: Inhibition of sweet almond beta-glucosidase at 0.1 mM
[32] = tested on: Glucosylceramide synthase (Homo sapiens); assay: Inhibition of glucosylceramide synthase in human A549 cells at 250 uM after 35 mins by fluorescence-coupled HPLC analysis
[33] = Cytotoxicity against human fibroblast after 24 hrs by MTT assay; assay type: cell-based; conditions: human fibroblasts

| fold change (FC) [2] | inhibition [3] | fold change (FC) [5] | fold change (FC) [6] | fold change (FC) [7] | fold change (FC) [9] | Ki [10] [nM] | inhibition [14] | IC50 [16] [nM] | IC50 [17] [µM] | fold change (FC) [18] | fold change (FC) [19] | fold change (FC) [20] | inhibition [24] | IC50 [25] [µM] | inhibition [27] | inhibition [28] | pKa [30] | inhibition [31] | Structure (SMILES) | Activity [12] | further results |
| --- | --- | --- | --- | --- | --- | --- | --- | --- | --- | --- | --- | --- | --- | --- | --- | --- | --- | --- | --- | --- | --- |
| 3.24 | inactive | 20.9 | 10.5 | 8.88 | 2.91 | 90 | inactive | 90 | 0.1 | 25.9 | 8.33 | 17.2 | inactive | 0.0933 | 90% | inactive | 7.1 | inactive | CCCCCCCCCCn1cc(CN[C@H]2[C@H](O)[C@@H](O)[C@H](O)[C@@H](O)[C@@H]2O)nn1 | Non-toxic | fold change (FC) [1]: 5.95; Selectivity Index [4]: >=3300; inhibition [8]: Active; fold change (FC) [11]: 4.19; fold change (FC) [13]: 2.21; fold change (FC) [15]: 1.55; fold change (FC) [21]: 10.2; fold change (FC) [22]: 2.7; inhibition [23]: 58%; fold change (FC) [26]: 3.56; inhibition [29]: 71% |
| 2.5 | inactive | 11.6 | 4.79 | 6.7 | 2.55 | 20200 | inactive | 4900 | 25.4 | 5.3 | 5.98 | 9.63 | inactive | 25.7 | 50% | inactive | 9.1 | inactive | CCCCCCCCCCCn1cc(CCN[C@H]2[C@H](O)[C@@H](O)[C@H](O)[C@@H](O)[C@@H]2O)nn1 | Non-toxic | fold change (FC) [22]: 2.43; inhibition [32]: 30% |
|  | inactive |  |  |  |  |  | inactive | 44600 | 257 |  |  |  | inactive | 257 | < 5% | inactive | 10.4 | inactive | CCCCCCn1cc(CCCN[C@H]2[C@H](O)[C@@H](O)[C@H](O)[C@@H](O)[C@@H]2O)nn1 | Non-toxic | inhibition [32]: 30% |

| Structure (SMILES) | fold change (FC) [2] | inhibition [3] | fold change (FC) [5] | fold change (FC) [6] | fold change (FC) [7] | fold change (FC) [9] | Ki [10] [nM] | inhibition [14] | IC50 [16] [nM] | IC50 [17] [µM] | fold change (FC) [18] | fold change (FC) [19] | fold change (FC) [20] | inhibition [24] | IC50 [25] [µM] | inhibition [27] | inhibition [28] | pKa [30] | inhibition [31] | Activity [12] | further results |
| --- | --- | --- | --- | --- | --- | --- | --- | --- | --- | --- | --- | --- | --- | --- | --- | --- | --- | --- | --- | --- | --- |
| CCCCCCCCCCCCn1cc(CN[C@H]2[C@H](O)[C@@H](O)[C@H](O)[C@@H](O)[C@@H]2O)nn1 | 3.21 | inactive | 28.7 | 11.5 | 12.8 | 3.41 | 60 | inactive | 60 | 0.03 | 26.2 | 10.9 | 24.9 | inactive | 0.0302 | Toxic | inactive | 7.1 | inactive |  | CC50 at 24 h [33]: 55 µM; fold change (FC) [1]: 9.42; Selectivity Index [4]: 916; fold change (FC) [11]: 18.7; fold change (FC) [13]: 2.97; fold change (FC) [15]: 2.65; fold change (FC) [21]: 23.2; fold change (FC) [22]: 3.11; inhibition [23]: 87%; fold change (FC) [26]: 8.48; inhibition [29]: 90% |
